Reference: ChEMBL document CHEMBL1122950, “Structure-activity relationships of C-terminal tri- and tetrapeptide fragments that inhibit gastrin activity” (J Med Chem, 1985)
Activity calls are given as the source filed them. No cut-off for these calls is given here. Where a SMILES comes first, the peptide text is derived from it.

biological target: T1, Gastrin/cholecystokinin type B receptor (Rattus norvegicus) (UniProt P30553); test: Inhibition of gastrin stimulated acid secretion in in situ perfused rat stomach; format: functional, tissue-based
T1 sequence (whole entry): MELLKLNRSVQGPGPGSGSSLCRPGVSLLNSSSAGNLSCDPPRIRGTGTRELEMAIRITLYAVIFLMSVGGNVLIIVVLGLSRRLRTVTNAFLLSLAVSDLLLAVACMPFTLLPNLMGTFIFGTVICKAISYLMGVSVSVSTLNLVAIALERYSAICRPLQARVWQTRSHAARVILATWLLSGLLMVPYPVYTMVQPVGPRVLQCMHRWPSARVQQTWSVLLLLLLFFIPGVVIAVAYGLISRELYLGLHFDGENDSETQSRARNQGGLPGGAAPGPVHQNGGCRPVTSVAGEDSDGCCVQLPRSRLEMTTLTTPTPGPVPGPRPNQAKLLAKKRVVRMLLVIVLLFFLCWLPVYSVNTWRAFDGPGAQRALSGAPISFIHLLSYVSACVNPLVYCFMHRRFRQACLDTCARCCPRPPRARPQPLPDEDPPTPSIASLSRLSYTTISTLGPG
Outline: (§1)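 In situ perfused stomach (Ghosh and Schild method) in urethane-anesthetized rats, with urethane given ip, or im and ip for some analogues. Acid secretion was stimulated by gastrin and test peptides were given in vivo. Antagonism is expressed as ED50 in μM/kg.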

ED50	SMILES
26.5 µmol/kg	CC(C)(C)OC(=O)N[C@@H](Cc1c[nH]c2ccccc12)C(=O)N[C@@H](Cc1ccccc1)C(=O)N[C@@H](CC(=O)O)C(N)=O (HELM PEPTIDE1{[CC(C)(C)OC(=O)[*:2]].W.F.D.[am]}$$$$V2.0)
19 µmol/kg	CC(C)C[C@H](NC(=O)[C@H](Cc1c[nH]c2ccccc12)NC(=O)OC(C)(C)C)C(=O)N[C@@H](CC(N)=O)C(=O)O (HELM PEPTIDE1{[CC(C)(C)OC(=O)[*:2]].W.L.N}$$$$V2.0)
30 µmol/kg	C[C@H](NC(=O)[C@H](Cc1c[nH]c2ccccc12)NC(=O)OC(C)(C)C)C(=O)N[C@@H](CC(=O)O)C(N)=O (HELM PEPTIDE1{[CC(C)(C)OC(=O)[*:2]].W.A.D.[am]}$$$$V2.0)
27.3 µmol/kg	CC(C)C[C@H](NC(=O)[C@H](Cc1c[nH]c2ccccc12)NC(=O)OC(C)(C)C)C(=O)N[C@@H](CC(=O)O)C(=O)O (HELM PEPTIDE1{[CC(C)(C)OC(=O)[*:2]].W.L.D}$$$$V2.0)
170 µmol/kg	O=C(N[C@@H](Cc1c[nH]c2ccccc12)C(=O)O)c1ccc(Cl)cc1
60 µmol/kg	CC(C)(C)OC(=O)N[C@@H](Cc1c[nH]c2ccccc12)C(=O)NCC(=O)N[C@@H](CC(=O)O)C(N)=O (HELM PEPTIDE1{[CC(C)(C)OC(=O)[*:2]].W.G.D.[am]}$$$$V2.0)
38 µmol/kg	CC(C)C[C@H](NC(=O)[C@H](Cc1c[nH]c2ccccc12)NC(=O)OCc1ccccc1)C(=O)N[C@@H](CC(=O)O)C(N)=O (HELM PEPTIDE1{[O=C(OCc1ccccc1)[*:2]].W.L.D.[am]}$$$$V2.0)
150 µmol/kg	CC(C)C[C@H](NC(=O)[C@H](Cc1c[nH]c2ccccc12)NC(=O)OC(C)(C)C)C(=O)N[C@@H](C)C(N)=O (HELM PEPTIDE1{[CC(C)(C)OC(=O)[*:2]].W.L.A.[am]}$$$$V2.0)

Continued, molecule first:

SMILES	ED50
CC(C)C[C@H](NC(=O)[C@H](Cc1c[nH]c2ccccc12)NC(=O)OC(C)(C)C)C(=O)N[C@H](CC(=O)O)C(N)=O	17 µmol/kg
CC(C)(C)OC(=O)N[C@@H](Cc1c[nH]c2ccccc12)C(=O)N1CCC[C@H]1C(=O)N[C@@H](CC(=O)O)C(N)=O (HELM PEPTIDE1{[CC(C)(C)OC(=O)[*:2]].W.P.D.[am]}$$$$V2.0)	15 µmol/kg
CC(C)C[C@H](NC(=O)[C@H](Cc1c[nH]c2ccccc12)NC(=O)OC(C)(C)C)C(=O)N[C@@H](CC(=O)O)C(=O)N(C)C (HELM PEPTIDE1{[CC(C)(C)OC(=O)[*:2]].W.L.D.[CN(C)[*:1]]}$$$$V2.0)	10 µmol/kg
CC(C)C[C@H](NC(=O)[C@H](Cc1c[nH]c2ccccc12)NC(=O)OC(C)(C)C)C(=O)N[C@@H](CCC(=O)O)C(N)=O (HELM PEPTIDE1{[CC(C)(C)OC(=O)[*:2]].W.L.E.[am]}$$$$V2.0)	11 µmol/kg
CCCC[C@H](NC(=O)[C@H](Cc1c[nH]c2ccccc12)NC(=O)OC(C)(C)C)C(=O)N[C@@H](CC(=O)O)C(N)=O (HELM PEPTIDE1{[CC(C)(C)OC(=O)[*:2]].W.[Nle].D.[am]}$$$$V2.0)	14 µmol/kg
CSCC[C@H](NC(=O)[C@H](Cc1c[nH]c2ccccc12)NC(=O)OC(C)(C)C)C(=O)N[C@@H](CC(=O)O)C(N)=O (HELM PEPTIDE1{[CC(C)(C)OC(=O)[*:2]].W.M.D.[am]}$$$$V2.0)	14 µmol/kg
CCCN(CCC)C(=O)C(CCC(=O)O)NC(=O)c1ccccc1 (stereo not given)	350 µmol/kg
CSCC[C@H](NC(=O)[C@H](Cc1c[nH]c2ccccc12)NC(=O)CNC(=O)OC(C)(C)C)C(=O)N[C@@H](CC(=O)O)C(N)=O (HELM PEPTIDE1{[CC(C)(C)OC(=O)[*:2]].G.W.M.D.[am]}$$$$V2.0)	8 µmol/kg
CC[C@H](C)[C@H](NC(=O)[C@H](Cc1c[nH]c2ccccc12)NC(=O)OC(C)(C)C)C(=O)N[C@@H](CC(=O)O)C(N)=O (HELM PEPTIDE1{[CC(C)(C)OC(=O)[*:2]].W.I.D.[am]}$$$$V2.0)	25 µmol/kg
CC(C)CC(NC(=O)[C@H](Cc1c[nH]c2ccccc12)NC(=O)OC(C)(C)C)C(=O)N[C@@H](CC(=O)O)C(N)=O (stereo not given in full)	15 µmol/kg

species: Rattus norvegicus; test: Inhibition of gastrin stimulated acid secretion in the in situ perfused rat stomach; Inactive; format: functional, organism-based; outline: as §1

SMILES	ED50
CC(C)C[C@H](NC(=O)[C@H](Cc1c[nH]c2ccccc12)NC(=O)OC(C)(C)C)C(=O)N[C@@H](CC(=O)OCc1ccccc1)C(N)=O (HELM PEPTIDE1{[CC(C)(C)OC(=O)[*:2]].W.L.D.[am]}|CHEM1{[c1ccc(CO[*:1])cc1]}$PEPTIDE1,CHEM1,4:R3-1:R1$$$V2.0)	inactive
CSCC[C@H](NC(=O)[C@H](Cc1c[nH]c2ccccc12)NC(=O)OC(C)(C)C)C(=O)N[C@@H](CC(=O)OCc1ccccc1)C(N)=O (HELM PEPTIDE1{[CC(C)(C)OC(=O)[*:2]].W.M.D.[am]}|CHEM1{[c1ccc(CO[*:1])cc1]}$PEPTIDE1,CHEM1,4:R3-1:R1$$$V2.0)	inactive
